Where “and” joins values, the source holds several entries; their conditions need not be identical. Equal entries are not always repeated.
Test system: U2OS
Assay: Multiplex assay against U2OS
Assay type: toxicity, cell-based
Settings: human
In short: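 Per cents of healthy-nucleus cells form the tubulin, mitochondrial-mass and membrane-permeability phenotype values. Live cells were stained at seeding with Hoechst33342, BioTracker Green Microtubule Cytoskeleton Dye, MitoTracker Red and Annexin V Alexa Fluor 680. After compound addition they were imaged on a CQ1 microscope at 37°C and 5% CO2, and CellPathfinder machine-learning gating split them into Hoechst high-intensity objects or normal cells, normal cells into healthy, pyknosed or fragmented nuclei, and pyknosed cells into mitotic or apoptotic.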

[1] = 12 h, 1 µM, compound concentration 1 uM
[2] = 12 h, 10 µM, compound concentration 10 uM
[3] = 24 h, 1 µM, compound concentration 1 uM
[4] = 24 h, 10 µM, compound concentration 10 uM
[5] = 48 h, 1 µM, compound concentration 1 uM
[6] = 48 h, 10 µM, compound concentration 10 uM

For COc1cc2ncnc(Nc3ccc(Oc4ccccc4)cc3C)c2cc1OC.Cl, the “Population Apoptotic (%)” value [1] was 43.18% and 56.25%, the “Population Fragmented Nuclei (%)” value [1] was 1.46% and 3.77% and the “Population Healthy Nuclei (%)” value [1] was 89.4% and 86.16%. For the same molecule, the “Population Hoechst High Intensity Objects (%)” value [1] was 0%, the “Population Membrane Permeable-Phenotype (%)” value [1] was 0.23% and 2.92% and the “Population Mitochondria Different-Phenotype (%)” value [1] was 0.47% and 9.49%. The “Population Mitotic Cells (%)” value [1] was 56.82% and 43.75%, the “Population Normal (%)” value [1] was 100% and the “Population Pyknosed Nuclei (%)” value [1] was 9.15% and 10.06%. The “Population Tubulin-Different-Phenotype (%)” value [1] was 0.47% and 0.73%, the “Population Apoptotic (%)” value [2] was 37.93% and 21.21% and the “Population Fragmented Nuclei (%)” value [2] was 2.47% and 2.03%. For the same molecule, the “Population Healthy Nuclei (%)” value [2] was 81.64% and 75.68%, the “Population Hoechst High Intensity Objects (%)” value [2] was 0.27% and 0% and the “Population Membrane Permeable-Phenotype (%)” value [2] was 11.74% and 10.71%. The “Population Mitotic Cells (%)” value [2] was 62.07% and 78.79%, the “Population Normal (%)” value [2] was 99.73% and 100% and the “Population Pyknosed Nuclei (%)” value [2] was 15.89% and 22.3%. The “Population Tubulin-Different-Phenotype (%)” value [2] was 14.09% and 5.36%, the “Total Cell Count” value [2] was 366 and 148 and the “Population Apoptotic (%)” value [3] was 41.67% and 39.13%. The “Population Fragmented Nuclei (%)” value [3] was 2.08% and 5.24%, the “Population Healthy Nuclei (%)” value [3] was 88.99% and 83.81% and the “Population Hoechst High Intensity Objects (%)” value [3] was 0%. The “Population Membrane Permeable-Phenotype (%)” value [3] was 0.67% and 2.84%, the “Population Mitochondria Different-Phenotype (%)” value [3] was 0.67% and 6.25% and the “Population Mitotic Cells (%)” value [3] was 58.33% and 60.87%. For the same molecule, the “Population Normal (%)” value [3] was 100%, the “Population Pyknosed Nuclei (%)” value [3] was 8.93% and 10.95% and the “Population Tubulin-Different-Phenotype (%)” value [3] was 0.67% and 1.7%. For the same molecule, the “Population Apoptotic (%)” value [4] was 64.1% and 26.19%, the “Population Fragmented Nuclei (%)” value [4] was 3.39% and 3.61% and the “Population Healthy Nuclei (%)” value [4] was 79.01% and 71.08%. The “Population Hoechst High Intensity Objects (%)” value [4] was 0%, the “Population Membrane Permeable-Phenotype (%)” value [4] was 8.57% and 6.78% and the “Population Mitotic Cells (%)” value [4] was 35.9% and 73.81%. For the same molecule, the “Population Normal (%)” value [4] was 100%, the “Population Pyknosed Nuclei (%)” value [4] was 17.61% and 25.3% and the “Population Tubulin-Different-Phenotype (%)” value [4] was 10.29% and 10.17%. For the same molecule, the “Total Cell Count” value [4] was 443 and 166, the “Population Apoptotic (%)” value [5] was 42.28% and 50% and the “Population Fragmented Nuclei (%)” value [5] was 3.36% and 3.22%. The “Population Healthy Nuclei (%)” value [5] was 87.01% and 84.5%, the “Population Hoechst High Intensity Objects (%)” value [5] was 0% and the “Population Membrane Permeable-Phenotype (%)” value [5] was 0.54% and 2.42%. For the same molecule, the “Population Mitochondria Different-Phenotype (%)” value [5] was 0% and 6.23%, the “Population Mitotic Cells (%)” value [5] was 57.72% and 50% and the “Population Normal (%)” value [5] was 100%. For the same molecule, the “Population Pyknosed Nuclei (%)” value [5] was 9.62% and 12.28%, the “Population Tubulin-Different-Phenotype (%)” value [5] was 0.63% and 1.38% and the “Population Apoptotic (%)” value [6] was 65.09% and 50%. The “Population Fragmented Nuclei (%)” value [6] was 6.98% and 4.76%, the “Population Healthy Nuclei (%)” value [6] was 79.05% and 76.19% and the “Population Hoechst High Intensity Objects (%)” value [6] was 0%. The “Population Membrane Permeable-Phenotype (%)” value [6] was 4.33% and 8.52%, the “Population Mitotic Cells (%)” value [6] was 34.91% and 50% and the “Population Normal (%)” value [6] was 100%. The “Population Pyknosed Nuclei (%)” value [6] was 13.97% and 19.05% and the “Population Tubulin-Different-Phenotype (%)” value [6] was 10.17% and 11.93%.
CC/C(=C(\c1ccc(O)cc1)c1ccc(OCCN(C)C)cc1)c1ccccc1 [AFIMOXIFENE] was tested, and the “Population Fragmented Nuclei (%)” value [1] was 0.84% and 5.44%, the “Population Healthy Nuclei (%)” value [1] was 90.45% and 83.67% and the “Population Hoechst High Intensity Objects (%)” value [1] was 0%. The “Population Membrane Permeable-Phenotype (%)” value [1] was 4.07%, the “Population Mitochondria Different-Phenotype (%)” value [1] was 0.62% and 4.88% and the “Population Mitotic Cells (%)” value [1] was 51.61% and 87.5%. For the same molecule, the “Population Normal (%)” value [1] was 100%, the “Population Pyknosed Nuclei (%)” value [1] was 8.71% and 10.88% and the “Population Tubulin-Different-Phenotype (%)” value [1] was 2.48% and 1.63%. For the same molecule, the “Total Cell Count” value [1] was 356 and 147, the “Population Apoptotic (%)” value [2] was 35.09% and 27.27% and the “Population Fragmented Nuclei (%)” value [2] was 2.04% and 0.59%. The “Population Healthy Nuclei (%)” value [2] was 78.57% and 73.37%, the “Population Hoechst High Intensity Objects (%)” value [2] was 0% and the “Population Membrane Permeable-Phenotype (%)” value [2] was 0.43% and 5.65%. The “Population Mitotic Cells (%)” value [2] was 64.91% and 72.73%, the “Population Normal (%)” value [2] was 100% and the “Population Pyknosed Nuclei (%)” value [2] was 19.39% and 26.04%. The “Population Tubulin-Different-Phenotype (%)” value [2] was 5.63% and 4.84%, the “Total Cell Count” value [2] was 294 and 169 and the “Population Apoptotic (%)” value [3] was 53.06% and 20%. For the same molecule, the “Population Fragmented Nuclei (%)” value [3] was 1.85% and 5.11%, the “Population Healthy Nuclei (%)” value [3] was 88.09% and 83.52% and the “Population Hoechst High Intensity Objects (%)” value [3] was 0%. For the same molecule, the “Population Membrane Permeable-Phenotype (%)” value [3] was 0.93% and 2.04%, the “Population Mitochondria Different-Phenotype (%)” value [3] was 0.7% and 6.12% and the “Population Mitotic Cells (%)” value [3] was 46.94% and 80%. For the same molecule, the “Population Normal (%)” value [3] was 100%, the “Population Pyknosed Nuclei (%)” value [3] was 10.06% and 11.36% and the “Population Tubulin-Different-Phenotype (%)” value [3] was 2.04%. The “Total Cell Count” value [3] was 487 and 176, the “Population Apoptotic (%)” value [4] was 33.75% and 23.46% and the “Population Fragmented Nuclei (%)” value [4] was 2.3%. The “Population Healthy Nuclei (%)” value [4] was 77.24% and 56.72%, the “Population Hoechst High Intensity Objects (%)” value [4] was 0% and the “Population Membrane Permeable-Phenotype (%)” value [4] was 0.99% and 3.51%. The “Population Mitotic Cells (%)” value [4] was 66.25% and 76.54%, the “Population Normal (%)” value [4] was 100% and the “Population Pyknosed Nuclei (%)” value [4] was 20.46% and 40.3%. For the same molecule, the “Population Tubulin-Different-Phenotype (%)” value [4] was 7.95% and 3.51%, the “Total Cell Count” value [4] was 391 and 201 and the “Population Apoptotic (%)” value [5] was 41.05% and 54.05%. For the same molecule, the “Population Fragmented Nuclei (%)” value [5] was 1.6% and 5.32%, the “Population Healthy Nuclei (%)” value [5] was 87.51% and 81.56% and the “Population Hoechst High Intensity Objects (%)” value [5] was 0%. For the same molecule, the “Population Membrane Permeable-Phenotype (%)” value [5] was 1.18% and 2.61%, the “Population Mitochondria Different-Phenotype (%)” value [5] was 0.26% and 4.78% and the “Population Mitotic Cells (%)” value [5] was 58.95% and 45.95%. The “Population Normal (%)” value [5] was 100%, the “Population Pyknosed Nuclei (%)” value [5] was 10.88% and 13.12% and the “Population Tubulin-Different-Phenotype (%)” value [5] was 0.79% and 1.74%. For the same molecule, the “Population Apoptotic (%)” value [6] was 43.75% and 40.78%, the “Population Fragmented Nuclei (%)” value [6] was 4.78% and 5.95% and the “Population Healthy Nuclei (%)” value [6] was 74.84% and 55.76%. The “Population Hoechst High Intensity Objects (%)” value [6] was 0%, the “Population Membrane Permeable-Phenotype (%)” value [6] was 2% and the “Population Mitotic Cells (%)” value [6] was 56.25% and 59.22%. The “Population Normal (%)” value [6] was 100%, the “Population Pyknosed Nuclei (%)” value [6] was 20.38% and 38.29% and the “Population Tubulin-Different-Phenotype (%)” value [6] was 7.66% and 8.67%. The “Total Cell Count” value [6] was 628 and 269.

From ChEMBL document CHEMBL5724801, “EUbOPEN Chemogenomics Library - Multiplex” (2024)
